Screens as filed in PubChem.
Only some compounds are listed: those with a hit (about 4.7% of all), similar ones and a draw of the others.
697 NFkB inh = inhibitors of PMA/ionomycin-induced NF-kB reporter, 697 cells, primary screen, B-cell NF-kB inhibitor project, cell-based, luminescence, uHTS; 697 B-cell NF-kB luciferase reporter, 16 h; inhibition, % at 4 µM; 0.33% of 330,000 active; AID 435022, 2010; in the data active = inhibition above about 35%
Mdm2-MdmX inh = inhibitors of human Mdm2-MdmX association, primary screen, cell-based, luminescence, split luciferase, SaOS-2, uHTS; Protein Mdm4 (Homo sapiens) + E3 ubiquitin-protein ligase Mdm2 (Homo sapiens), …; SaOS-2 split-luciferase Mdm2/MdmX complementation; inhibition, % at 8 µM; 3% of 330,000 active; AID 485346, 2010;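 active = inhibition of at least 50% at 8 µM in the primary screen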
Target sequence (O15151 whole entry, looked up): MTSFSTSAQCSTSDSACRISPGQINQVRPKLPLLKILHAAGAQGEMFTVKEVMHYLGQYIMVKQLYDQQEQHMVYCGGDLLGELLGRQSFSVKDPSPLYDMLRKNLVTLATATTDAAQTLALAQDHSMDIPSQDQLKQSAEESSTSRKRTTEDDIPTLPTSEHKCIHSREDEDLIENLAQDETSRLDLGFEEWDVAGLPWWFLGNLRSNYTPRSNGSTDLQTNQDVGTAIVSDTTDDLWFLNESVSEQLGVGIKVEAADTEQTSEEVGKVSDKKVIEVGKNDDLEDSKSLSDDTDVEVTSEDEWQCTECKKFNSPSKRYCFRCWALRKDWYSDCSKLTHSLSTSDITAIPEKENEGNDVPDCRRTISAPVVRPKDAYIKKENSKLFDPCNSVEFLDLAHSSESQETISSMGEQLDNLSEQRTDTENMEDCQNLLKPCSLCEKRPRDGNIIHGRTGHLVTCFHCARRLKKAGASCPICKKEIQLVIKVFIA
Target sequence (Q00987 whole entry, looked up): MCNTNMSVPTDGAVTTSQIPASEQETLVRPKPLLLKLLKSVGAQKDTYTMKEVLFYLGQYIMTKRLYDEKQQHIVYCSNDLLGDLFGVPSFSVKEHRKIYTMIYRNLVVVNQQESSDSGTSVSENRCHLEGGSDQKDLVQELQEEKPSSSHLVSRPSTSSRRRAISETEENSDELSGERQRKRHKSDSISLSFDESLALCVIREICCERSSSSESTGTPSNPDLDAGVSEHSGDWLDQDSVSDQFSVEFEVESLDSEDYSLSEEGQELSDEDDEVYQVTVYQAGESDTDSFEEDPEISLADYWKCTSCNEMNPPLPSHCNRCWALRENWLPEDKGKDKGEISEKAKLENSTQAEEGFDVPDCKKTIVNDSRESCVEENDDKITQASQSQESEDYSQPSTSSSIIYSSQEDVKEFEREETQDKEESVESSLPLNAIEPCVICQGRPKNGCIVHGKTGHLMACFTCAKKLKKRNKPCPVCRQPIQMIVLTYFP
VIM-2 inh = VIM-2 metallo-beta-lactamase inhibitors, primary screen, biochemical, epi-absorbance readout, Pseudomonas aeruginosa enzyme; inhibition, % at 5.6 µM; 0.89% of 290,000 active; purified VIM-2, nitrocefin hydrolysis, epi-absorbance fluorescence;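 active = inhibition above the mean of all tested compounds plus 3 SD, cutoff set per screening run, cut at about 7.5% in these data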;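 also: red hydrolysis product quenches plate fluorescence so inhibitors raise well fluorescence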
Jurkat NFkB inh = inhibitors of induced NF-kB luciferase reporter, primary screen, TCR NF-kB activation inhibitor project, cell-based, luminescence, uHTS | Jurkat, PMA/ionomycin-induced NF-kB luciferase reporter | inhibition, % at 4 µM | 0.53% of 330,000 active | AID 435003, 2010; in the data active = inhibition above about 50%
aSyn 5UTR inh = MLPCN primary screen, SNCA 5' untranslated region | alpha-synuclein 5'UTR reporter, inhibitor activity | inhibition, % (tested at 7.5 µM) | 0.82% of 300,000 active; in the data active = inhibition above about 60%;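 also: H4 neuroglioblastoma cells stably carrying SNCA 5'UTR luciferase fusion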
IMP-1 inhibitor = IMP-1 metallo-beta-lactamase inhibitors, primary screen, biochemical, epi-absorbance readout, Pseudomonas aeruginosa enzyme; 0.45% of 290,000 active; AID 1556, 2009; purified IMP-1, nitrocefin hydrolysis, epi-absorbance fluorescence; inhibition, % at 5.6 µM;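 active = inhibition above the mean plus 3 SD of all compounds in the same screening run, cut at about 4.5% in these data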
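System: purified IMP-1; amount: IMP-1 0.2 nM before substrate addition; compound: single dose, 5.6 µM; times: 25 °C, 15 min preincubation, 25 min reaction; signal: Epi-absorbance via hydrolysed-nitrocefin quenching of white-plate fluorescence, 480/530 nm, EDTA stop; benchmarks: DMSO with and without IMP-1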
Mdm2-MdmX conf = Mdm2-MdmX complex disruptors, retested hits, confirmation, luminescence, single concentration; shares compounds with Mdm2-MdmX inh; Mdm2-MdmX binding, luminescent assay; inhibition, % at 8 µM; 55% of 10,000 active; AID 489028, 2010; in the data active = inhibition above about 40%
FLuc counter = full-length luciferase signal inhibition, confirmation, counter-screen for Mdm2/MdmX interaction inhibitor project, cell-based, single concentration, SaOS-2 | shares compounds with Mdm2-MdmX inh | 77% of 6,200 active | SaOS-2 full-length luciferase counterscreen, luminescence | inhibition, % at 8 µM | AID 504607, 2011;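 active = mean inhibition at 8 µM reaching about 37%, which flags the compound as non-specific, limit read from the data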;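 also: p53-null SaOS-2 cells with luciferase driven by a doxycycline-inducible promoter; compound on cells about two nights before reading with doxycycline added after day one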
Hits are given with their value; – = inactive; · = no result given.

SMILES	697 NFkB inh	Mdm2-MdmX inh	VIM-2 inh	Jurkat NFkB inh	aSyn 5UTR inh	IMP-1 inhibitor	Mdm2-MdmX conf	FLuc counter
Nc1c(Cl)cc(-c2csc(N3CCCC3c3nc4cc(Cl)c(N5CCCCC5)cc4n3CCCO)n2)cc1Cl (configuration not stated)	–	85	·	–	–	·	–	·
CC(=O)OCCCNc1cc(Sc2nc3ccccc3s2)c2nonc2c1[N+](=O)[O-]	–	100.4	–	–	–	–	76.5	52.1
COc1ccc2cc3c(N)nn(C(=O)c4ccccc4[N+](=O)[O-])c3nc2c1	–	93	–	–	–	–	87	51
O=C1CC(c2ccc3c(c2)OCO3)c2cc3c(cc2N1)OCO3 (configuration not stated)	–	–	–	–	–	–	·	·
COc1ccc(-n2ncc3c(N4CCN(c5cc(C)ccc5C)CC4)ncnc32)cc1	–	–	–	–	–	–	·	·
COc1ccc(C(=O)Nc2nc3ccccc3[nH]2)cc1	–	56.3	–	–	70.7	–	–	82.6
CCN(CC)c1ccc(S(=O)(=O)Nc2cc(Cl)ccc2Cl)cc1NC(=S)NC(=O)C1CCCC1	–	–	–	–	–	–	·	·
COc1cc(C(=O)NCC(c2cccs2)N2CCOCC2)cc(Br)c1OCc1ccccc1 (configuration not stated)	–	51	·	–	·	·	42	39
COc1cccc(-c2sc3ccccc3c2-c2ccc(OCCN(C)C)cc2)c1	–	100	·	–	·	·	–	·
CC(C)=CC(=O)OCC(=O)NC1CCCc2ccccc21 (configuration not stated)	–	–	–	–	–	–	·	·
COc1ccc(S(=O)(=O)N2CCCCC2)cc1NC(=O)c1[nH]c(C)c(C(C)=O)c1C	–	81.9	·	–	·	·	59.4	43.0
COc1cc(NC(=O)CCc2c(C)nc3nc(C)nn3c2C)cc(OC)c1	–	–	–	–	–	–	·	·
Cc1cc(NC(=O)c2ccc3c(c2)C(=O)N(c2cccc(C)c2C)C3=O)no1	–	–	–	–	–	–	·	·
Cn1nc(C(=O)NNC(=O)c2ccc(Cl)cc2)ccc1=O	–	–	·	–	–	·	·	·
CCOC(=O)COn1c(=O)c(-c2ccc(OC)c(OC)c2)[n+]([O-])c2ccccc21	–	93	–	–	–	–	–	·
CCc1nc2c(cnn2-c2ccc(Cl)cc2)c(=O)n1-c1ccc(OC)cc1	–	–	–	–	–	–	·	·
C=CCOC(=O)C1=C[C@H](c2csc3ccccc23)C[C@H](OCCCCO)O1	–	–	·	–	–	·	·	·
Cc1cc(C)c2oc(-c3ccc(Cl)c(NC(=O)c4ccc(C#N)cc4F)c3)nc2c1	–	69	–	–	–	–	–	·
Cc1cc(=O)oc2cc(NC(=O)c3cccc(Br)c3)ccc12	–	65.7	–	–	–	–	–	·
COc1ccc(N2CCN(C(=O)[C@@H](NC(=O)c3ccccc3Cl)C(C)C)CC2)cc1	–	–	–	–	–	–	·	·
Cc1ccnn1CC(=O)N/N=C/c1cn[nH]c1-c1ccc(F)cc1	–	–	–	–	–	–	·	·
CN(C(=O)COC(=O)c1ccc(S(=O)(=O)N2CCOCC2)cc1)C1CCCCC1	–	–	–	–	–	–	·	·
Cc1ccc(NS(=O)(=O)c2cc([N+](=O)[O-])ccc2N/N=C/c2sc(N3CCOCC3)nc2-c2ccccc2)c(C)c1	–	86	–	–	–	–	–	·
Cc1sc2ncnc(NCc3cccs3)c2c1C	–	52	–	–	–	–	–	·
O=C(N/N=C/c1ccc([N+](=O)[O-])s1)c1ccncc1	–	–	–	–	–	–	·	·
SMILES	697 NFkB inh	Mdm2-MdmX inh	VIM-2 inh	Jurkat NFkB inh	aSyn 5UTR inh	IMP-1 inhibitor	Mdm2-MdmX conf	FLuc counter
CC[C@]12c3[nH]c4ccc(Cl)cc4c3CCN1C(=O)[C@@H](CC(=O)NCC13CC4CC(CC(C4)C1)C3)C[C@@H]2C(=O)N1CCN(C(=O)C2CC2)CC1	–	62.3	·	·	·	·	52.3	52.6
COc1cc(OCc2ccccc2)c(C(=O)/C=C/c2ccc3c(c2)OCO3)c(OC)c1OC	–	70.1	·	–	–	·	–	·
Cc1ccc(CS(=O)(=O)c2ccccc2-c2nnc(-c3ccc(Cl)cc3)o2)cc1	–	54.6	–	–	–	–	–	·
CCCc1nc2oc3c(Cl)ncnc3c2c2c1CCCC2	–	100	–	–	–	–	–	·
Cc1nn(-c2ccccc2)c2c1C(c1ccc([N+](=O)[O-])cc1)N1C(=N2)C(=O)Nc2ccccc21 (configuration not stated)	–	–	–	–	–	–	·	·
CC(=O)c1c(-c2ccc(Cl)cc2)c2ccccc2[nH]c1=O	–	–	–	–	–	–	·	·
O=C(COc1ccc(-n2cnnn2)cc1)Nc1ccc(F)c(Cl)c1	–	–	·	–	·	·	·	·
COc1ccc2[nH]c3c(c2c1)CCN1C(=O)C(CC(=O)NCC24CC5CC(CC(C5)C2)C4)C[C@H](C(=O)N(C(C)C)C(C)C)[C@@]31C (some centres not stated)	–	–	·	·	·	·	·	·
Cc1ccc(-n2cccc2C(=S)N=P(N(C)C)(N(C)C)N(C)C)cc1	–	72	–	–	–	–	50	51
